Experimental data reported in ChEMBL document CHEMBL2021915, “Synthesis, characterization and biological activity of hydroxyl-bisphosphonic analogs of bile acids” (Eur J Med Chem, 2012).
Active and inactive are the calls of the source. The calls are words filed in the database; no cut-off is given here.

Columns and labels:
[1] = test system: Hydroxyapatite; assay: Binding affinity to hydroxyapatite assessed as unadsorbed compound level at 40 mg after 3 hrs using 2.5 mg/ml of hydroxyapatite by NMR analysis relative to control
Outline: (§1)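 Compound (about 40 mg) dissolved in 10 mL bidistilled water, pH adjusted to 7.4, stirred at 25 °C in a capped vial with hydroxyapatite; remaining unadsorbed compound in solution followed over time by NMR signal relative to starting signal.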

[2] = test system: Hydroxyapatite; assay: Binding affinity to hydroxyapatite assessed as unadsorbed compound level at 40 mg after 24 hrs using 2.5 mg/ml of hydroxyapatite by NMR analysis relative to control; outline: as §1
[3] = test system: Hydroxyapatite; assay: Binding affinity to hydroxyapatite assessed as unadsorbed compound level at 40 mg after 48 hrs using 5 mg/ml of hydroxyapatite by NMR analysis relative to control; outline: as §1
[4] = test system: Hydroxyapatite; assay: Binding affinity to hydroxyapatite assessed as unadsorbed compound level at 40 mg after 72 hrs using 7.5 mg/ml of hydroxyapatite by NMR analysis relative to control; outline: as §1
[5] = test system: Hydroxyapatite; assay: Binding affinity to hydroxyapatite assessed as unadsorbed compound level at 40 mg after 96 hrs using 10 mg/ml of hydroxyapatite by NMR analysis relative to control; outline: as §1
[6] = test system: PBMC; assay: Inhibition of osteoclastogenesis in human osteoclasts obtained from PBMC assessed as formation of TRAPC positive multinucleated cells at 10^-5 to 10^-9 M after 7 days; format: functional, cell-based
Outline: (§2)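 Human PBMC from buffy coats (Ficoll), adherent monocytes at 3 × 10^6 cells/cm2 differentiated in DMEM/10% FBS with 25% SH-SY5Y conditioned supernatant, compound (10^-5, 10^-7, 10^-9 M) added with differentiation medium for 7 days. TRACP-positive multinucleated cells counted after fixation and TRACP staining; untreated differentiated cultures = 100%. Duplicates; 4 cultures from two donors.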

[7] = test system: Osteoclast; assay: Induction of apoptosis in human multinucleated osteoclasts obtained from PBMC assessed as formation of apoptotic nuclear bodies at 10^-5 M after 7 days by Hoechst 33258 staining; format: functional, cell-based
Outline: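 PBMC-derived osteoclasts (7 days in SH-SY5Y-conditioned differentiation medium) then exposed to compound (10^-5, 10^-7, 10^-9 M) for a further 7 days. Fixed, stained with phalloidin-TRITC (F-actin rings) and Hoechst 33258; multinucleated cells with apoptotic nuclear bodies counted over whole well at 40×, as % of multinucleated TRACP-positive cells. 4 cultures, two donors.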

[8] = Solubility of the compound in L929 cell culture medium; format: physicochemical
[9] = Distribution coefficient, log D of the compound at pH 7.4; format: physicochemical; details: octanol/water
Outline: (§3)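 Log D values were obtained by calculation, not by experimental partitioning.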

[10] = Distribution coefficient, log D of the compound at pH 1.5; format: physicochemical; details: octanol/water; outline: as §3
[11] = test system: Hydroxyapatite; assay: Binding affinity to hydroxyapatite assessed as unadsorbed compound level at 20 mg after 3 hrs using 2.5 mg/ml of hydroxyapatite by NMR analysis relative to control
Outline: (§4)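 Bisphosphonate salt dissolved in bidistilled water, pH adjusted to 7.4, and magnetically stirred at 25 °C for the hydroxyapatite adsorption test.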

[12] = test system: Hydroxyapatite; assay: Binding affinity to hydroxyapatite assessed as unadsorbed compound level at 20 mg after 24 hrs using 2.5 mg/ml of hydroxyapatite by NMR analysis relative to control; outline: as §4
[13] = test system: Hydroxyapatite; assay: Binding affinity to hydroxyapatite assessed as unadsorbed compound level at 20 mg after 48 hrs using 5 mg/ml of hydroxyapatite by NMR analysis relative to control; outline: as §4
[14] = test system: Hydroxyapatite; assay: Binding affinity to hydroxyapatite assessed as unadsorbed compound level at 20 mg after 72 hrs using 7.5 mg/ml of hydroxyapatite by NMR analysis relative to control; outline: as §4
[15] = test system: Hydroxyapatite; assay: Binding affinity to hydroxyapatite assessed as unadsorbed compound level at 20 mg after 96 hrs using 10 mg/ml of hydroxyapatite by NMR analysis relative to control; outline: as §4
[16] = test system: L929; assay: Cytotoxicity against mouse L929 cells assessed as cell viability after 72 hrs by neutral-red uptake assay; format: cell-based; details: l929, 72 h
Outline: (§5)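 L929 mouse fibroblasts in MEM/10% FCS, 0.8 × 10^3 cells/well, adhered 24 h, then exposed to serial dilutions (10^-4 to 10^-10 M; 10^-2 M PBS pH 7.4 stocks) for 72 h. Neutral red 2 h at 37 °C, extracted with ethanol/acetic acid, OD 540 nm, blank-subtracted; ratio to medium-only control. Triplicate wells, 9 experiments.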

[17] = test system: L929; assay: Cytotoxicity against mouse L929 cells assessed as cell viability at 10^-4 to 10^-5 M after 72 hrs by neutral-red uptake assay relative to neridronate; format: cell-based; details: l929, 72 h; outline: as §5
[18] = test system: PBMC; assay: Inhibition of osteoclastogenesis in human osteoclasts obtained from PBMC assessed as formation of TRAPC positive multinucleated cells at 10^-5 M after 7 days; format: functional, cell-based; outline: as §2

C[C@H](CCC(O)(P(=O)(O)O)P(=O)(O)O)[C@H]1CC[C@H]2[C@@H]3[C@H](O)C[C@@H]4C[C@H](O)CC[C@]4(C)[C@H]3CC[C@]12C [listing 1 of 2 here]
Activity [1]: 91% | Activity [2]: 64% | Activity [3]: 32% | Activity [4]: 12% | Activity [5]: 3% | inhibition [6]: Active | Activity [7]: Active

C[C@H](CCC(O)(P(=O)([O-])O)P(=O)([O-])O)[C@H]1CC[C@H]2[C@@H]3[C@@H](O)C[C@@H]4C[C@H](O)CC[C@]4(C)[C@H]3CC[C@]12C.[Na+].[Na+]
solubility [8]: Insoluble

C[C@H](CCC(O)(P(=O)(O)O)P(=O)(O)O)[C@H]1CC[C@H]2[C@@H]3[C@H](O)C[C@@H]4C[C@H](O)CC[C@]4(C)[C@H]3C[C@H](O)[C@]12C
logD [9]: -4.53 | logD [10]: -0.76

NCCCCCC(O)(P(=O)(O)O)P(=O)(O)O [NERIDRONIC ACID]
Activity [11]: 98% | Activity [12]: 96% | Activity [13]: 85% | Activity [14]: 82% | Activity [15]: 67% | Activity [16]: Dose-dependent effect | inhibition [6]: Active | Activity [7]: Active

C[C@H](CCC(O)(P(=O)(O)O)P(=O)(O)O)[C@H]1CC[C@H]2[C@@H]3[C@@H](O)C[C@@H]4C[C@H](O)CC[C@]4(C)[C@H]3CC[C@]12C
logD ([9]; read-out: logD): -3.34 | logD [10]: 0.44

C[C@H](CCC(O)(P(=O)([O-])O)P(=O)([O-])O)[C@H]1CC[C@H]2[C@@H]3[C@H](O)C[C@@H]4C[C@H](O)CC[C@]4(C)[C@H]3CC[C@]12C.[Na+].[Na+]
Activity [16]: Dose-dependent effect | Activity [17]: Non-toxic

C[C@H](CCC(O)(P(=O)([O-])O)P(=O)([O-])O)[C@H]1CC[C@H]2[C@@H]3[C@H](O)C[C@@H]4C[C@H](O)CC[C@]4(C)[C@H]3C[C@H](O)[C@]12C.[Na+].[Na+]
solubility [8]: Insoluble

O=P(O)(O)C(Cl)(Cl)P(=O)(O)O [CLODRONIC ACID]
Activity [11]: 100% | Activity [12]: 100% | Activity [13]: 100% | Activity [14]: 96% | Activity [15]: 93% | logD [9]: -5.04 | logD [10]: -1.32

C[C@H](CCC(=O)O)[C@H]1CC[C@H]2[C@@H]3[C@H](O)C[C@@H]4C[C@H](O)CC[C@]4(C)[C@H]3CC[C@]12C
inhibition [18]: Active | Activity [7]: Active

C[C@H](CCC(O)(P(=O)(O)O)P(=O)(O)O)[C@H]1CC[C@H]2[C@@H]3[C@H](O)C[C@@H]4C[C@H](O)CC[C@]4(C)[C@H]3CC[C@]12C [listing 2 of 2 here]
logD ([9]; read-out: logD): -3.34 | logD [10]: 0.44
